Reference: PMC10993231 (RSC Advances, 2024)

Assay: Stability of radiolabeled peptide in human plasma
Format: in vitro ADME
Settings: 37 °C, TLC read-out
How it was run: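 The peptide was dissolved in DMSO and diluted with water, then iodinated with 131I (3 mCi) and chloramine-T in 0.05 mol L−1 PBS, pH 7.4. The mixture was vortexed 2 min at room temperature and the reaction stopped with sodium metabisulfite. The 131I-peptide was incubated with human plasma at 37 °C for up to 72 h to gauge proteolytic degradation.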

Radioactivity remaining after incubation in human plasma (5 h incubation): > 90%
Radioactivity remaining after incubation in human plasma (72 hours incubation): 57.5%
Substance: ^131I-cWIWLYA (head to tail)
